From ChEMBL document CHEMBL1123853, “A novel class of cardiotonics. Synthesis and pharmacological properties of [4-(substituted-amino)phenyl]pyridazinones and related derivatives” (1987)

What was measured:
Canis familiaris [1] = test: Inotropic activity determined by evaluating the maximum rate of rise in left ventricular pressure at a dose of 30 ug/kg administered intravenously […]; assay type: functional, Canis lupus familiaris, Muscle tissue
Procedure, shortened: (§1)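 Mongrel dogs of either sex, 7–15 kg, anesthetized with sodium pentobarbital (30 mg/kg iv), open-chest, intubated and ventilated on room air. Compounds given intravenously. A femoral artery catheter with pressure transducer recorded SBP and DBP. dP/dtmax, right ventricular contractile force, cardiac output and heart rate were also recorded, as % change at each iv dose.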

Canis familiaris [2] = test: Inotropic activity determined by evaluating the % change in Systolic Blood Pressure (SBP) at a dose of 3 ug/kg administered intravenously […]; assay type: functional, Canis lupus familiaris, Muscle tissue; procedure, shortened: as §1
Canis familiaris [3] = species: Canis familiaris; test: Positive inotropic in the isolated papillary muscle of the dog.; assay type: functional, Canis lupus familiaris
Procedure, shortened: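 Right ventricular anterior papillary muscle with septum, from mongrel dogs (7–12 kg, pentobarbital 30 mg/kg iv). It was perfused at about 100 mmHg via the septal artery with blood from a heparinized donor dog and paced at 120/min (1 ms pulses, about 1.5× threshold). Isometric tension was recorded. Saline solutions were injected intra-arterially, with amrinone as reference. ED15 (15% rise in developed tension) was taken from log dose-response curves. Results are mean ± SEM (n = 7) or mean ± range (n = 2).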

Canis familiaris [4] = test: Inotropic activity determined by evaluating the % change in Systolic Blood Pressure (SBP) at a dose of 10 ug/kg administered intravenously […]; assay type: functional, Canis lupus familiaris; procedure, shortened: as §1
Canis familiaris [5] = test: Inotropic activity determined by evaluating the % change in Cardiac out put (CO)at a dose of 30 ug/kg administered intravenously […]; assay type: functional, Canis lupus familiaris; procedure, shortened: as §1
Canis familiaris [6] = test: Inotropic activity determined by evaluating the % change in Diastolic Blood Pressure (DBP) at a dose of 30 ug/kg administered intravenously […]; assay type: functional, Canis lupus familiaris; procedure, shortened: as §1
Canis familiaris [7] = test: Inotropic activity determined by evaluating the % change in contractile force (CF) of right ventricle at a dose of 30 ug/kg administered intravenously […]; assay type: functional, Canis lupus familiaris, Heart right ventricle; procedure, shortened: as §1
Canis familiaris [8] = test: Inotropic activity determined by evaluating the % change in Heart Rate (HR) at a dose of 3 ug/kg administered intravenously […]; assay type: functional, Canis lupus familiaris; procedure, shortened: as §1
Canis familiaris [9] = test: Inotropic activity determined by evaluating the maximum rate of rise in left ventricular pressure at a dose of 10 ug/kg administered intravenously […]; assay type: functional, Canis lupus familiaris, Muscle tissue; procedure, shortened: as §1
Canis familiaris [10] = test: Inotropic activity determined by evaluating the % change in Diastolic Blood Pressure (DBP) at a dose of 10 ug/kg administered intravenously […]; assay type: functional, Canis lupus familiaris; procedure, shortened: as §1
Canis familiaris [11] = test: Inotropic activity determined by evaluating the % change in Heart Rate (HR) at a dose of 10 ug/kg administered intravenously […]; assay type: functional, Canis lupus familiaris; procedure, shortened: as §1
Canis familiaris [12] = test: Inotropic activity determined by evaluating the % change in contractile force (CF) of right ventricle at a dose of 10 ug/kg administered intravenously […]; assay type: functional, Canis lupus familiaris, Heart right ventricle; procedure, shortened: as §1
Canis familiaris [13] = test: Inotropic activity determined by evaluating the % change in Diastolic Blood Pressure (DBP) at a dose of 3 ug/kg administered intravenously […]; assay type: functional, Canis lupus familiaris; procedure, shortened: as §1
Canis familiaris [14] = species: Canis familiaris; test: Positive inotropic activity determined in the […](that produced 30% increase in dose- response curves [dP/dt(max)]); assay type: functional; conditions: Canis lupus familiaris
Procedure, shortened: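 In the anesthetized open-chest dog (mongrel, 7–15 kg, pentobarbital 30 mg/kg iv, ventilated on room air), compounds were given intravenously and LV dP/dtmax was recorded. The dose giving a 30% rise in dP/dtmax was read from the dose-response curves. Results are mean ± SEM (n = 3) or mean ± range (n = 2).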

Canis familiaris [15] = test: Inotropic activity determined by evaluating the % change in Systolic Blood Pressure (SBP) at a dose of 30 ug/kg administered intravenously […]; assay type: functional, Canis lupus familiaris, Muscle tissue; procedure, shortened: as §1
Canis familiaris [16] = test: Inotropic activity determined by evaluating the % change in Cardiac out put (CO)at a dose of 3 ug/kg administered intravenously […]; assay type: functional, Canis lupus familiaris; procedure, shortened: as §1
Canis familiaris [17] = test: Inotropic activity determined by evaluating the % change in Cardiac out put (CO)at a dose of 10 ug/kg administered intravenously […]; assay type: functional, Canis lupus familiaris; procedure, shortened: as §1
Canis familiaris [18] = test: Inotropic activity determined by evaluating the % change in contractile force (CF) of right ventricle at a dose of 3 ug/kg administered intravenously […]; assay type: functional, Canis lupus familiaris, Heart right ventricle; procedure, shortened: as §1
Canis familiaris [19] = test: Inotropic activity determined by evaluating the % change in Heart Rate (HR) at a dose of 30 ug/kg administered intravenously […]; assay type: functional, Canis lupus familiaris; procedure, shortened: as §1
Canis familiaris [20] = test: Inotropic activity determined by evaluating the maximum rate of rise in left ventricular pressure at a dose of 3 ug/kg administered intravenously […]; assay type: functional, Canis lupus familiaris, Muscle tissue; procedure, shortened: as §1
Canis familiaris [21] = test: Inotropic activity determined by evaluating the % change in Cardiac out put (CO)at a dose of 100 ug/kg administered intravenously […]; assay type: functional, Canis lupus familiaris; procedure, shortened: as §1
Canis familiaris [22] = test: Inotropic activity determined by evaluating the % change in Systolic Blood Pressure (SBP) at a dose of 100 ug/kg administered intravenously […]; assay type: functional, Canis lupus familiaris, Muscle tissue; procedure, shortened: as §1
Canis familiaris [23] = test: Inotropic activity determined by evaluating the % change in Heart Rate (HR) at a dose of 100 ug/kg administered intravenously […]; assay type: functional, Canis lupus familiaris; procedure, shortened: as §1
Canis familiaris [24] = test: Inotropic activity determined by evaluating the % change in contractile force (CF) of right ventricle at a dose of 100 ug/kg administered intravenously […]; assay type: functional, Canis lupus familiaris, Heart right ventricle; procedure, shortened: as §1
Canis familiaris [25] = test: Inotropic activity determined by evaluating the maximum rate of rise in left ventricular pressure at a dose of 100 ug/kg administered intravenously […]; assay type: functional, Canis lupus familiaris, Muscle tissue; procedure, shortened: as §1
Canis familiaris [26] = test: Inotropic activity determined by evaluating the % change in Diastolic Blood Pressure (DBP) at a dose of 100 ug/kg administered intravenously […]; assay type: functional, Canis lupus familiaris; procedure, shortened: as §1
Canis familiaris [27] = test: Inotropic activity determined by evaluating the % change in contractile force (CF) of right ventricle at a dose of 1000 ug/kg administered intravenously […]; assay type: functional, Canis lupus familiaris, Heart right ventricle; procedure, shortened: as §1
Canis familiaris [28] = test: Inotropic activity determined by evaluating the % change in Systolic Blood Pressure (SBP) at a dose of 1000 ug/kg administered intravenously […]; assay type: functional, Canis lupus familiaris, Muscle tissue; procedure, shortened: as §1
Canis familiaris [29] = test: Inotropic activity determined by evaluating the % change in contractile force (CF) of right ventricle at a dose of 300 ug/kg administered intravenously […]; assay type: functional, Canis lupus familiaris, Heart right ventricle; procedure, shortened: as §1
Canis familiaris [30] = test: Inotropic activity determined by evaluating the % change in Heart Rate (HR) at a dose of 300 ug/kg administered intravenously […]; assay type: functional, Canis lupus familiaris, Muscle tissue; procedure, shortened: as §1
Canis familiaris [31] = test: Inotropic activity determined by evaluating the % change in Heart Rate (HR) at a dose of 1000 ug/kg administered intravenously […]; assay type: functional, Canis lupus familiaris; procedure, shortened: as §1
Canis familiaris [32] = test: Inotropic activity determined by evaluating the maximum rate of rise in left ventricular pressure at a dose of 300 ug/kg administered intravenously […]; assay type: functional, Canis lupus familiaris, Muscle tissue; procedure, shortened: as §1
Canis familiaris [33] = test: Inotropic activity determined by evaluating the maximum rate of rise in left ventricular pressure at a dose of 1000 ug/kg administered intravenously […]; assay type: functional, Canis lupus familiaris, Muscle tissue; procedure, shortened: as §1
Canis familiaris [34] = test: Inotropic activity determined by evaluating the % change in Systolic Blood Pressure (SBP) at a dose of 300 ug/kg administered intravenously […]; assay type: functional, Canis lupus familiaris, Muscle tissue; procedure, shortened: as §1
Canis familiaris [35] = test: Inotropic activity determined by evaluating the % change in Cardiac out put (CO)at a dose of 300 ug/kg administered intravenously […]; assay type: functional, Canis lupus familiaris; procedure, shortened: as §1
Canis familiaris [36] = test: Inotropic activity determined by evaluating the % change in Diastolic Blood Pressure (DBP) at a dose of 300 ug/kg administered intravenously […]; assay type: functional, Canis lupus familiaris; procedure, shortened: as §1
Canis familiaris [37] = test: Inotropic activity determined by evaluating the % change in Diastolic Blood Pressure (DBP) at a dose of 1000 ug/kg administered intravenously […]; assay type: functional, Canis lupus familiaris; procedure, shortened: as §1
Canis familiaris [38] = test: Inotropic activity determined by evaluating the % change in Cardiac out put (CO)at a dose of 1000 ug/kg administered intravenously […]; assay type: functional, Canis lupus familiaris; procedure, shortened: as §1

Structure (SMILES) | dP/dt (Canis familiaris [1]) [%] | ED15 (Canis familiaris [3]) [µg] | Change of SBP (Canis familiaris [4]) [%] | Change of CO (Canis familiaris [5]) [%] | Change of DBP (Canis familiaris [6]) [%] | Change of CF (Canis familiaris [7]) [%] | dP/dt (Canis familiaris [9]) [%] | Change of DBP (Canis familiaris [10]) [%] | Change of HR (Canis familiaris [11]) [%] | Change of CF (Canis familiaris [12]) [%] | ED30 (Canis familiaris [14]) [mg/kg] | Change of SBP (Canis familiaris [15]) [%] | Change of CO (Canis familiaris [17]) [%] | Change of HR (Canis familiaris [19]) [%] | Change of CO (Canis familiaris [21]) [%] | Change of SBP (Canis familiaris [22]) [%] | Change of HR (Canis familiaris [23]) [%] | Change of CF (Canis familiaris [24]) [%] | dP/dt (Canis familiaris [25]) [%] | Change of DBP (Canis familiaris [26]) [%] | other results
Cl.O=C1CCC(c2ccc(Nc3ccncc3)cc2)=NN1 | 69.1 | 4.1 | -16.1 | 27.7 | -32.9 | 78.9 | 37.3 | -22 | 9.9 | 56.4 | 0.0085 | -24.9 | 17.2 | 17.4 | – | – | – | – | – | – | Change of SBP (Canis familiaris [2]): -7.9%; Change of HR (Canis familiaris [8]): 5.8%; Change of DBP (Canis familiaris [13]): -10.9%; Change of CO (Canis familiaris [16]): 12.6%; Change of CF (Canis familiaris [18]): 34.4%; dP/dt (Canis familiaris [20]): 20.9%
Cl.Oc1ccc(-c2ccc(Nc3ccncc3)cc2)nn1 | 39.6 | 50 | -3.6 | 5.4 | -20 | 19.9 | 20.2 | -7.5 | 1.3 | 11 | 0.022 | -11.9 | 1.6 | 2.4 | 7.7 | -22.3 | 4.2 | 33.7 | 57.1 | -27.6 | –
Nc1cc(-c2ccncc2)c[nH]c1=O [INAMRINONE] | – | 200 | – | – | – | – | – | – | – | – | 0.472 | – | – | – | 1.9 | -5 | 1.2 | 6.5 | 6.7 | -4.7 | Change of CF (Canis familiaris [27]): 79.7%; Change of SBP (Canis familiaris [28]): -5.5%; Change of CF (Canis familiaris [29]): 22.4%; Change of HR (Canis familiaris [30]): 3.8%; Change of HR (Canis familiaris [31]): 8.1%; dP/dt (Canis familiaris [32]): 22.3%; dP/dt (Canis familiaris [33]): 54.8%; Change of SBP (Canis familiaris [34]): -2.7%; Change of CO (Canis familiaris [35]): 15.6%; Change of DBP (Canis familiaris [36]): -4.1%; Change of DBP (Canis familiaris [37]): -14.1%; Change of CO (Canis familiaris [38]): 36.5%
